Assay results from ChEMBL document CHEMBL3124872, “Discovery and early development of TMC647055, a non-nucleoside inhibitor of the hepatitis C virus NS5B polymerase” (J Med Chem, 2014).
Activity calls are given as the source filed them. The rule behind the calls is not given here.

Assays:
Hepatitis C virus [1] = assay: Antiviral activity against Hepatitis C virus genotype 1b infected in human HuH7 cells after 72 hrs by luciferase reporter gene assay in presence of 40% human plasma relative to control; type: functional, Hepacivirus hominis, Huh-7
[2] = Cytotoxicity against human MT4 cells; type: cell-based
[3] = Cytotoxicity against human HuH7 cells; type: cell-based, Huh-7
[4] = Binding affinity to His6-tagged Hepatitis C virus Con 1b NS5B delta21 RNA dependent RNA polymerase expressed in Escherichia coli Rosetta 2 (DE3) by surface plasmon resonance analysis; parameters: species or system Hepatitis C virus (isolate Con1)
How it was run: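 Surface plasmon resonance binding to NS5B polymerase of the stated genotype; association and dissociation rate constants measured, from which Kd and residence half-life were derived; median Kd reported.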

Hepatitis C virus [5] = assay: Antiviral activity against Hepatitis C virus genotype 1b infected in human HuH7 cells after 72 hrs by luciferase reporter gene assay; type: functional, organism-based, Hepacivirus hominis; conditions: Huh-7, 72 h
[6] = Drug uptake in Sprague-Dawley rat liver at 10 mg/kg, po after 7 hrs; type: ADME, organism-based; parameters: dose 10 mg/kg, route oral; conditions: read-out: Drug uptake
[7] = Drug metabolism in human liver microsomes at 5 uM after 15 mins; type: ADME; conditions: read-out: Drug metabolism
How it was run: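 Stability in human liver microsomes: test compound at 5 μM, incubated 15 min; reported as percentage of compound metabolized.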

[8] = Ratio of drug level in liver to plasma in Sprague-Dawley rat at 10 mg/kg, po after 7 hrs; type: ADME, organism-based; parameters: dose 10 mg/kg, route oral
[9] = Plasma clearance in Sprague-Dawley rat at 2 mg/kg, iv and 10 mg/kg, po; type: ADME, organism-based
[10] = Drug metabolism in rat liver microsomes after 15 mins; type: ADME; conditions: read-out: Drug metabolism
[11] = Oral bioavailability in Sprague-Dawley rat at 10 mg/kg; type: ADME, organism-based; conditions: in vivo
Hepatitis C virus [12] = assay: Antiviral activity against Hepatitis C virus genotype 1b infected in human HuH7 assessed as suppression of formation of resistant colonies at 0.2 uM preincubated for 2 weeks followed by 3 week rebound phase by RT-PCR analysis; type: functional, organism-based; conditions: Hepacivirus hominis, Huh-7
How it was run: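 Colony formation test in Huh7-Luc replicon cells incubated for 2−3 weeks with inhibitor alone (0.20 μM), scored for formation of resistant colonies.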

Hepatitis C virus [13] = assay: Antiviral activity against Hepatitis C virus genotype 1b infected in human assessed as reduction in plasma HCV RNA level administered for 10 days measured on day 11; type: functional, organism-based; conditions: Hepacivirus hominis
How it was run: (§1)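 HCV genotype 1a- and 1b-infected patients received oral 1000 mg b.i.d. together with an NS3/4A protease inhibitor at 150 mg q.d. for 10 days. The read-out was the median decrease in plasma HCV RNA (log10 IU/mL) at day 11.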

Hepatitis C virus [14] = assay: Antiviral activity against Hepatitis C virus genotype 1a infected in human assessed as reduction in plasma HCV RNA level administered for 10 days measured on day 11; type: functional, organism-based; conditions: Hepacivirus hominis, subtype 1a; how it was run: as §1
Hepatitis C virus [15] = assay: Antiviral activity against Hepatitis C virus genotype 1b infected in human HuH7 assessed as rebound of replicon RNA at 0.25 uM preincubated for 2 weeks followed by 3 week rebound phase by RT-PCR analysis; type: functional, organism-based; conditions: Hepacivirus hominis, Huh-7
How it was run: (§2)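 Huh7-Luc replicon cells incubated 14 days with compound alone or in combination, followed by a 3-week rebound phase without inhibitor; replicon RNA followed for clearance and rebound.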

Hepatitis C virus [16] = assay: Antiviral activity against Hepatitis C virus genotype 1b infected in human HuH7 assessed as clearance of replicon cells at 0.25 uM preincubated for 2 weeks followed by 3 week rebound phase by RT-PCR analysis; type: functional, organism-based; conditions: Hepacivirus hominis, Huh-7; how it was run: as §2

SMILES	fold change (FC) (Hepatitis C virus [1])	CC50 [2] [µM]	CC50 [3] [µM]	Kd [4] [µM]	also measured
COc1ccc2c(c1)C=C1Cn3c-2c(C2CCCCC2)c2ccc(cc23)C(=O)NS(=O)(=O)N(C)CCCCCCN(C)C1=O	10	> 25	> 25	0.0008	
COc1ccc2c(c1)C=C1Cn3c-2c(C2CCCCC2)c2ccc(cc23)C(=O)NS(=O)(=O)N(C)CCCCN(C)C1=O		> 25	> 25		EC50 (Hepatitis C virus [5]): 0.075 µM
COc1ccc2c(c1)C=C1Cn3c-2c(C2CCCCC2)c2ccc(cc23)C(=O)NS(=O)(=O)N(C)CCCN(C)C1=O	10	> 25	> 25	0.007	
COc1ccc2c(c1)C=C1Cn3c-2c(C2CCCCC2)c2ccc(cc23)C(=O)NS(=O)(=O)N(C)CCCCCNC1=O	10	> 25	> 25	0.0009	concentration at 7 h [6]: 6320 ng/g
COc1ccc2c(c1)C=C1Cn3c-2c(C2CCCCC2)c2ccc(cc23)C(=O)NS(=O)(=O)N(C)CCN(C)CCNC1=O	10	> 25	> 25		
COc1ccc2c(c1)C=C1Cn3c-2c(C2CCCCC2)c2ccc(cc23)C(=O)NS(=O)(=O)N2CCN(CCNC1=O)CC2	10	> 25	> 25	0.025	
CN1CCOCCN(C)S(=O)(=O)NC(=O)c2ccc3c(C4CCCCC4)c4n(c3c2)CC(=Cc2cc(Cl)ccc2-4)C1=O	10	> 25	> 25	0.0015	
CN1CCOCCN(C)S(=O)(=O)NC(=O)c2ccc3c(C4CCCCC4)c4n(c3c2)CC(=Cc2cc(F)ccc2-4)C1=O	10	> 25	> 25		concentration at 7 h [6]: 6560 ng/g
COc1ccc2c(c1)C=C1Cn3c-2c(C2CCCCC2)c2ccc(cc23)C(=O)NS(=O)(=O)N(C)CCCCNC1=O	10	> 25	> 25	0.0071	
COc1ccc2c(c1)C=C1Cn3c-2c(C2CCCCC2)c2ccc(cc23)C(=O)NS(=O)(=O)NCCCCN(C)C1=O	10	> 25	> 25	0.015	
COc1ccc2c(c1)C=C1Cn3c-2c(C2CCCCC2)c2ccc(cc23)C(=O)NS(=O)(=O)N(C)CCN2CCN(CC2)C1=O	10	> 25	> 25		concentration at 7 h [6]: 299 ng/g
COc1ccc2c(c1)C[C@@H]1Cn3c-2c(C2CCCCC2)c2ccc(cc23)C(=O)NS(=O)(=O)N(C)CCOCCN(C)C1=O	10	> 25	> 25		concentration at 7 h [6]: 898 ng/g
COc1ccc2c(c1)C[C@H]1Cn3c-2c(C2CCCCC2)c2ccc(cc23)C(=O)NS(=O)(=O)N(C)CCOCCN(C)C1=O	10	> 25	> 25		
COc1ccc2c(c1)[C@@H]1C[C@]13Cn1c-2c(C2CCCCC2)c2ccc(cc21)C(=O)NS(=O)(=O)N(C)CCOCCN(C)C3=O	10	> 25	> 25		metabolised at 0.25 h, 5 µM [7]: 95%; EC50 (Hepatitis C virus [5]): 0.04 µM; Kp at 7 h [8]: 38; concentration at 7 h [6]: 3200 ng/g; clearance [9]: 86.7 mL/min/kg; metabolised at 0.25 h [10]: 70%; bioavailability [11]: 51%
COc1ccc2c(c1)C=C1CN(C)CCCCN(C)S(=O)(=O)NC(=O)c3ccc4c(C5CCCCC5)c-2n(c4c3)C1	10	> 25	> 25		EC50 (Hepatitis C virus [5]): 2.34 µM
COc1ccc2c(c1)[C@H]1C[C@@]13Cn1c-2c(C2CCCCC2)c2ccc(cc21)C(=O)NS(=O)(=O)N(C)CCOCCN(C)C3=O	10	> 25	> 25		EC50 (Hepatitis C virus [5]): 0.8 µM
COc1ccc2c(O[C@@H]3C[C@H]4C(=O)N[C@]5(C(=O)NS(=O)(=O)C6CC6)C[C@H]5/C=C\CCCCN(C)C(=O)[C@@H]4C3)cc(-c3nc(C(C)C)cs3)nc2c1C					Activity (Hepatitis C virus [12]): inactive; Activity (Hepatitis C virus [13]): Active; Activity (Hepatitis C virus [14]): Active; Activity (Hepatitis C virus [15]): inactive; Activity (Hepatitis C virus [16]): inactive
